Source: ChEMBL document CHEMBL1131013, “Synthesis and evaluation of analogues of the partial agonist 6-(propyloxy)-4-(methoxymethyl)-beta-carboline-3-carboxylic acid ethyl ester (6-PBC) and the full agonist 6-(benzyloxy)-4-(methoxymethyl)-beta-carboline-3-carboxylic acid ethyl ester (Zk 93423) at wild type and recombinant GABAA receptors” (J Med Chem, 1998)
pIC50, pKi: −log10 of the molar value.

Tests used:
[1] = target: GABA-A receptor; anion channel; assay: Displacement of [3H]flunitrazepam from GABA-A Benzodiazepine receptor of rat brain cortical membranes; type: cell membranes, Membrane
Method in brief: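 Rat cerebral cortex homogenized in 50 mM Tris-citrate, pH 7.4, and washed by centrifugation (20000g). […] Nonspecific binding with 10 μM Ro15-1788. Ended by vacuum filtration. IC50 estimated from at least six inhibitor concentrations; mean ± SEM of at least three determinations.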

[2] = target: GABA-A receptor; alpha-6/beta-3/gamma-2 (Homo sapiens, UniProt P18507+P28472+Q16445); assay: Binding affinity measured using LtK- cell membranes expressing Gamma-aminobutyric acid A receptor alpha-6-beta-3-gamma-2
Method in brief: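 Ltk- cells expressing human α6β3γ2, scraped into PBS and resuspended in 10 mM KH2PO4/100 mM KCl pH 7.4. 1 h at 4 °C to equilibrium, filtration, scintillation counting.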

[3] = target: T1, GABA-A receptor; alpha-5/beta-3/gamma-2 (Homo sapiens, UniProt P18507+P28472+P31644); assay: Binding affinity measured using LtK- cell membranes expressing Gamma-aminobutyric acid A receptor alpha-5-beta-3-gamma-2
T1 sequence (P18507 whole entry): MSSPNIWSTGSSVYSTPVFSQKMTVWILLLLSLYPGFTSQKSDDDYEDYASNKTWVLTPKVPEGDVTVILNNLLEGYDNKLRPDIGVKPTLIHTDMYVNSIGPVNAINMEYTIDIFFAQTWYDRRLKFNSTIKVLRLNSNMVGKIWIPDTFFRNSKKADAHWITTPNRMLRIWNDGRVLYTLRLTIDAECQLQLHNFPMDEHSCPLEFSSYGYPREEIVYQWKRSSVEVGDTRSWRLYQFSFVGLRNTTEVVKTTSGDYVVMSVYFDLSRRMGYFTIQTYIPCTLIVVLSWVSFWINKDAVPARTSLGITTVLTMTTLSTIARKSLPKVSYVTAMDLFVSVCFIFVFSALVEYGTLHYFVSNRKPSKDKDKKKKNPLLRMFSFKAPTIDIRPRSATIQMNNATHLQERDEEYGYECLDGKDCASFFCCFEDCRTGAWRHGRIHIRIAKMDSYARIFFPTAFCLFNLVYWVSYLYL
T1 sequence (P28472 whole entry): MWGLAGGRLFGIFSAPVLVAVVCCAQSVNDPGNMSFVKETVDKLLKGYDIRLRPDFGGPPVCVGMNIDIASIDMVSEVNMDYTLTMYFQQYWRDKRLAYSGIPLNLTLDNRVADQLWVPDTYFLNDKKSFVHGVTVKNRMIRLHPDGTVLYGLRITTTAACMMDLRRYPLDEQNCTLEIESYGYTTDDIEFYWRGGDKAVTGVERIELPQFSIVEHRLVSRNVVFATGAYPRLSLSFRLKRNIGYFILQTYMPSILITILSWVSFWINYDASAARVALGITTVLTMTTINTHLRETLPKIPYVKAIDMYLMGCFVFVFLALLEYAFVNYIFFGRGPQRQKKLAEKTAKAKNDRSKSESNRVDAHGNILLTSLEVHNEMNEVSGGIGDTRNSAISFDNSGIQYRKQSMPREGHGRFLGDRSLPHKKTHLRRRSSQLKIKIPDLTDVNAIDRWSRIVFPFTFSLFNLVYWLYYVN
T1 sequence (P31644 whole entry): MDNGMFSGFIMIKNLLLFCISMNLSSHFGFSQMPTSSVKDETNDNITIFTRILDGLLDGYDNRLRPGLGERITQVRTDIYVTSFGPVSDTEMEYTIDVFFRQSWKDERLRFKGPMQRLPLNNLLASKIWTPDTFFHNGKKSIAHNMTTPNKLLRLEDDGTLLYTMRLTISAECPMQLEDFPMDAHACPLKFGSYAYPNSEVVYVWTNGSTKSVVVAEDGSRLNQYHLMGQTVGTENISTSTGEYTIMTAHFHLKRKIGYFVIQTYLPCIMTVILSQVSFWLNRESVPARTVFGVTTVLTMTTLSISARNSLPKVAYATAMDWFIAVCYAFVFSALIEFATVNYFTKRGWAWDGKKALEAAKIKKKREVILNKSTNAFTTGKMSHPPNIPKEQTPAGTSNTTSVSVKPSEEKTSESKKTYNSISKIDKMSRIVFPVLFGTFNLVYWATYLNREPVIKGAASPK

[4] = target: T2, GABA-A receptor; alpha-1/beta-3/gamma-2 (Homo sapiens, UniProt P14867+P18507+P28472); assay: Binding affinity measured using LtK- cell membranes expressing GABA alpha-1-beta-3-gamma-2 receptor
T2 sequence (P14867 whole entry): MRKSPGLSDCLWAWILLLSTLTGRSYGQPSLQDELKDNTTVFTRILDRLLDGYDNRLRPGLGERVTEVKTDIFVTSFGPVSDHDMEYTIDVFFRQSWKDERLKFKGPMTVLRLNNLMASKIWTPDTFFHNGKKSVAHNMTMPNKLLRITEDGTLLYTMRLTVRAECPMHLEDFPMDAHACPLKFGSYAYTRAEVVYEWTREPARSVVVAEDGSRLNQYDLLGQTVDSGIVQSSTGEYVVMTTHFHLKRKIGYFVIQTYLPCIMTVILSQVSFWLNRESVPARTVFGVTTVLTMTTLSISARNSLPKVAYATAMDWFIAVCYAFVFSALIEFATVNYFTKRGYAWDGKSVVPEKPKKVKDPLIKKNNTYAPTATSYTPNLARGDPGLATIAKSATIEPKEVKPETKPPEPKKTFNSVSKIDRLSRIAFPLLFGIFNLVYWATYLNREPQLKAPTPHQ
T2 sequence (P18507 whole entry): T1 sequence (P18507 whole entry)
T2 sequence (P28472 whole entry): T1 sequence (P28472 whole entry)

[5] = target: T3, GABA-A receptor; alpha-3/beta-3/gamma-2 (Homo sapiens, UniProt P18507+P28472+P34903); assay: Binding affinity measured using LtK- cell membranes expressing GABA alpha-3-beta-3-gamma-2 receptor
T3 sequence (P18507 whole entry): T1 sequence (P18507 whole entry)
T3 sequence (P28472 whole entry): T1 sequence (P28472 whole entry)
T3 sequence (P34903 whole entry): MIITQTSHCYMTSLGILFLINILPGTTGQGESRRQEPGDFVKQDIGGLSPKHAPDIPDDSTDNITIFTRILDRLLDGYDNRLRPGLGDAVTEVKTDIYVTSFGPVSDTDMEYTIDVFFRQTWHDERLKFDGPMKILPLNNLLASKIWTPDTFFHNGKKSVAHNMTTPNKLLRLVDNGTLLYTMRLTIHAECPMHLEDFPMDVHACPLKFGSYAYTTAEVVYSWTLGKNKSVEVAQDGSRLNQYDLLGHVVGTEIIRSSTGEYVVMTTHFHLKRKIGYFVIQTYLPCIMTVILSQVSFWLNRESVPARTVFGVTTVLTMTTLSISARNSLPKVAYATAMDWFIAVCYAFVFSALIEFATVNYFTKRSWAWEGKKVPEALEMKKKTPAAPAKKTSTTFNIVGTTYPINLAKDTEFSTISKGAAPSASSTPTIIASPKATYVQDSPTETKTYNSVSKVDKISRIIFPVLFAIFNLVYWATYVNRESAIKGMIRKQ

[6] = target: T4, GABA-A receptor; alpha-2/beta-3/gamma-2 (Homo sapiens, UniProt P18507+P28472+P47869); assay: Binding affinity measured using LtK- cell membranes expressing GABA alpha-2-beta-3-gamma-2 receptor
T4 sequence (P18507 whole entry): T1 sequence (P18507 whole entry)
T4 sequence (P28472 whole entry): T1 sequence (P28472 whole entry)
T4 sequence (P47869 whole entry): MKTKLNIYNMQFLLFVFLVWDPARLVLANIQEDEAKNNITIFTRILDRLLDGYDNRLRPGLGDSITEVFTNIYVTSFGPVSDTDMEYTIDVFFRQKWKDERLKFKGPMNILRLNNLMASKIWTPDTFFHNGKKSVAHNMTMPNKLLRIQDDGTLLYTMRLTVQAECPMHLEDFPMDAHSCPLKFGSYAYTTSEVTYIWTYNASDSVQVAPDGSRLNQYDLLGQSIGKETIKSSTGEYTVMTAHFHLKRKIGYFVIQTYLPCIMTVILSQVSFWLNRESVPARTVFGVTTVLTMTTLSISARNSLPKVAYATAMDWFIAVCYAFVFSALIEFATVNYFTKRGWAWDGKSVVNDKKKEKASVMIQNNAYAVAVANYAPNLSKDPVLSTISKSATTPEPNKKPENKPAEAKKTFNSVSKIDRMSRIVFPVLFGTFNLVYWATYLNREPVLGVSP

Sequence of GABA-A receptor; alpha-6/beta-3/gamma-2 (Q16445 whole entry, one chain of several): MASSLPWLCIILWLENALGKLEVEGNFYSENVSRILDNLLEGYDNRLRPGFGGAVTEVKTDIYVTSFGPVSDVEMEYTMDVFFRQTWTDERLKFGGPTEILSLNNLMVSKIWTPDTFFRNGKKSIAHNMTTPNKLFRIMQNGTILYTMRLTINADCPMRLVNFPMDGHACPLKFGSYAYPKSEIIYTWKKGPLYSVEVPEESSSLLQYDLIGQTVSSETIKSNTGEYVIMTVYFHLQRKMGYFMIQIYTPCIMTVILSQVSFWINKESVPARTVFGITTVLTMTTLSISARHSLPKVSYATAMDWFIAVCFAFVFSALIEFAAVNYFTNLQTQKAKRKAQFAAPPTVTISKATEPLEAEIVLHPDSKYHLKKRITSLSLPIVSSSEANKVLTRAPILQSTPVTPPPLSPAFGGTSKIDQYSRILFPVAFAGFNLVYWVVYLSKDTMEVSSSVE

SMILES | pIC50 [1] | pKi [2] | pKi [3] | pKi [4] | pKi [5] | pKi [6]
COCc1c(N=C=S)[nH]cc2nc3ccc(OCc4ccccc4)cc3c1-2 | 7.40 | < 5.00 | 6.80 | 7.60 | 7.23 | 7.08
CC(C)COc1cc2c(cn1)[nH]c1ccccc12 |  | < 5.00 | 6.00 | 7.60 | 6.86 | 6.91
CCCOc1[nH]cc2nc3ccc(OCc4ccccc4)cc3c-2c1COC | 7.20 |  |  |  |  | 
CCCOc1ccc2c(c1)c1c(COC)c(C(=O)OCC)ncc1n2C | 6.54 |  |  |  |  | 
CCCOc1ccc2[nH]c3cnc(OCCC)c(COC)c3c2c1 | 7.36 | < 5.00 | 6.48 | 7.61 | 6.57 | 6.67
CCc1c(OC)[nH]cc2nc3cc(OC)c(OC)cc3c1-2 |  | < 6.52 | < 6.52 | < 6.52 | < 6.52 | < 6.52
Cc1nnc2ccc(-c3cccc(C(F)(F)F)c3)nn12 [CI-218872] |  | < 5.00 | 6.25 | 7.24 | 5.94 | 5.71
CCCOc1ccc2[nH]c3cnc(N=C=S)c(COC)c3c2c1 | 7.61 |  |  |  |  | 
CCOC(=O)c1[nH]cc2nc3ccc(OCc4ccccc4)cc3c-2c1CC |  | < 5.00 | 7.17 | 7.68 | 7.23 | 7.11
CC(C)Oc1cc2c(cn1)[nH]c1ccccc12 |  | < 5.00 | < 5.00 | 6.55 | < 5.52 | < 5.52
Cc1ccc(-c2nc3ccc(C)cn3c2CC(=O)N(C)C)cc1 [ZOLPIDEM] |  | < 5.00 | < 5.00 |  |  | 
CCOC(=O)c1ncc2c(c1CC)c1cc(OCc3cccc4ccccc34)ccc1n2C | < 6.00 |  |  |  |  | 
COCc1c(C(=O)OC(C)C)ncc2[nH]c3ccc(OCc4ccccc4)cc3c12 [ABECARNIL] |  | < 5.00 | 8.22 | 7.91 | 8.12 | 7.82
CC(C)(C)OC(=O)c1cc2c3ccccc3nc-2c[nH]1 |  | < 5.30 | 6.95 | 9.14 | 7.72 | 7.82
CCOC(=O)c1ncc2c(c1CC)c1cc(OCc3ccccc3)ccc1n2C | < 5.30 |  |  |  |  | 
CCCOc1ccc2[nH]c3cnc(C(=O)OC(C)C)c(COC)c3c2c1 | 7.51 |  |  |  |  | 
CCOC(=O)c1ncc2c(c1CC)c1ccccc1n2C |  | < 5.00 | < 6.00 | < 6.00 | < 6.00 | < 6.00

SMILES | pIC50 [1] | pKi [2] | pKi [3] | pKi [4] | pKi [5] | pKi [6]
CCCCOc1cc2c(cn1)[nH]c1ccccc12 |  | < 6.00 | 6.00 | 7.43 | 6.61 | 6.71
CCC(C)Oc1cc2c3ccccc3nc-2c[nH]1 (stereo unspecified) |  | < 5.00 | < 5.00 | 6.61 | 6.06 | 6.09
CCOC(=O)c1cc2c(cn1)[nH]c1ccccc12 |  |  |  | 8.92 |  | 
COCc1c(N)[nH]cc2nc3ccc(OCc4ccccc4)cc3c1-2 | 6.57 |  |  |  |  | 
CCOC(=O)c1ncc2c(c1COC)c1cc(OCc3cccc4ccccc34)ccc1n2C | 6.14 |  |  |  |  | 
c1ccc(COc2cc3c4ccccc4nc-3c[nH]2)cc1 |  | < 5.00 | < 5.00 | 6.08 | < 5.52 | < 5.52
CCCOc1cc2c(cn1)[nH]c1ccccc12 |  | < 6.00 | 6.23 | 8.28 | 7.16 | 7.28
CCOC(=O)c1[nH]cc2nc3cc(OC)c(OC)cc3c-2c1CC |  | 7.13 | 8.48 | 8.21 | 8.40 | 7.73
CC(C)CCOc1cc2c3ccccc3nc-2c[nH]1 |  | < 5.00 | < 5.52 | 6.46 | < 5.52 | < 5.52
CCOC(=O)c1ncc2[nH]c3ccc(OCc4ccccc4)cc3c2c1COC |  | < 6.00 | 8.35 | 8.39 | 8.22 | 8.38
CCOC(=O)c1[nH]cc2nc3ccc(OCc4cccc5ccccc45)cc3c-2c1COC | 7.26 | < 6.00 | 6.49 | 7.81 | 6.53 | 
CCOC(=O)c1ncc2[nH]c3ccccc3c2c1COC |  | 5.94 | 7.98 | 9.22 | 8.32 | 8.55
CCOc1[nH]cc2nc3cc(OC)c(OC)cc3c-2c1CC |  | < 6.52 | < 6.52 | < 6.52 | < 6.52 | < 6.52
CCCCCCCCOc1ccc2c(c1)c1c(CC)c(C(=O)OCC)ncc1n2C | < 6.00 |  |  |  |  | 
CCc1c(C(=O)OC)ncc2[nH]c3cc(OC)c(OC)cc3c12 |  | 6.87 | 9.00 | 8.24 | 8.40 | 8.08
COCc1c(/N=C(/S)OC)[nH]cc2nc3ccc(OCc4ccccc4)cc3c1-2 | 6.75 |  |  |  |  | 
CCOC(=O)c1cc2c3cc(OCc4ccccc4)ccc3n(C)c2cn1 | < 5.30 |  |  |  |  | 
